Here are results for 34 compounds from ChEMBL document CHEMBL1141188, “Methyl substitution on the piperidine ring of N-[omega-(6-methoxynaphthalen-1-yl)alkyl] derivatives as a probe for selective binding and activity at the sigma(1) receptor” (J Med Chem, 2005).

Experiment [1] has as its target Sigma non-opioid intracellular receptor 1 (Rattus norvegicus) (UniProt Q9R0C9). Kind of experiment: Percentage inhibition of rat C6 glioma cell proliferation mediated by sigma 1 receptor at 50 uM.
In experiment [2] the target is T1, 3-beta-hydroxysteroid-Delta(8),Delta(7)-isomerase (Cavia porcellus, UniProt Q60490).
T1 sequence (Q60490 whole entry): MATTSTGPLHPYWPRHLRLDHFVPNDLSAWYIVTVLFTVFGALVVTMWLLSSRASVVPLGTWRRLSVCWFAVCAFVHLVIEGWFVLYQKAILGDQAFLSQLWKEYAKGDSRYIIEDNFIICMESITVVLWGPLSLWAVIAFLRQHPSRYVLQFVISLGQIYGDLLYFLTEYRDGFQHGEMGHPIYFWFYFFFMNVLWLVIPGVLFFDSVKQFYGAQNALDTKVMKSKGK
Kind of experiment: Displacement of [3H](+/-)-emopamil from delta8-delta7 sterol isomerase (SI) site in guinea pig liver membranes. In kind it is cell membranes, Membrane. In a few lines: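 Guinea pig liver membranes with (±)-[3H]emopamil; (±)-ifenprodil defined nonspecific binding. IC50 from six to nine concentrations, two or three duplicate experiments; Ki by nonlinear curve fitting.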
A general note: In a radioligand displacement assay an active substance lowers the binding of a labelled ligand.

Experiment [3] has as its target Sigma non-opioid intracellular receptor 1 (Cavia porcellus) (UniProt Q60492). Put plainly: […] rat sigma 2 receptor over guinea pig sigma 1 receptor.
In experiment [4] the target is Sigma 2 receptor. Put plainly: Displacement of [3H]DTG from sigma 2 receptor in rat liver membranes. In kind it is cell membranes, Membrane.
The species named for experiment [5] is Cavia porcellus. Put plainly: Selectivity for guinea pig delta8-delta7 sterol isomerase (SI) site over guinea pig sigma 1 receptor.
For experiment [6], the target named is Sigma non-opioid intracellular receptor 1 (Cavia porcellus, UniProt Q60492). Put plainly: Displacement of [3H](+)-pentazocine from sigma 1 receptor in guinea pig brain membranes. In kind it is cell membranes, Membrane.
Chain of Sigma non-opioid intracellular receptor 1 (Q60492 whole entry): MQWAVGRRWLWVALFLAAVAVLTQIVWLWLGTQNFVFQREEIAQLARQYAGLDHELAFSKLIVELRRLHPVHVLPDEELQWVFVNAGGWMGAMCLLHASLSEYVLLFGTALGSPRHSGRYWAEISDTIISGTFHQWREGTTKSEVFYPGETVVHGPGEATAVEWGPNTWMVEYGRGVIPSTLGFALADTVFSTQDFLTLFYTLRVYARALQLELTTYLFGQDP

Chain of Sigma non-opioid intracellular receptor 1 (Cavia porcellus) (Q60492 whole entry): as above
Chain of Sigma non-opioid intracellular receptor 1 (Rattus norvegicus) (Q9R0C9 whole entry): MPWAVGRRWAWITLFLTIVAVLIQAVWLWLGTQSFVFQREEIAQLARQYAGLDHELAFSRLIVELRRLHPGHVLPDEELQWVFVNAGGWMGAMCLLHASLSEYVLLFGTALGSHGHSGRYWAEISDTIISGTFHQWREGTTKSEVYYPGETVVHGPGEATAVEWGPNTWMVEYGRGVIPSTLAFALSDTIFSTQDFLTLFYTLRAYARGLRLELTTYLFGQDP

For the compound `c1ccc(CCN2CCCCC2)cc1`, the inhibition in experiment [1] was determined as 5%.

Consider `CC(C)=CCN1CC[C@]2(C)c3cc(O)ccc3C[C@H]1[C@H]2C` [(+)-PENTAZOCINE], for which the inhibition constant Ki in experiment [2] is greater than 10000 nM. In experiment [1], this compound gave an inhibition of 35%.

In turn, `COc1ccc2c(c1)CCCC2CCCCN1CCCC(C)(C)C1` (configuration not stated) returned an inhibition in experiment [1] of 31%.

Consider `COc1ccc2c(c1)CCCC2CCCCN1CCCCC1(C)C` (configuration not stated), for which the Ki in experiment [2] is 8.97 nM; in experiment [4], 29.5 nM; in experiment [6] it was 6.16 nM. Also, the Ratio Ki in experiment [3] is 4.8; in experiment [5] it was 1.4.

Turning to `COc1ccc2c(CCCN3CCC(C)CC3)cccc2c1`, the Ki in experiment [2] came out at 19.5 nM; in experiment [4] it was 38.9 nM; in experiment [6], 1.5 nM. In addition, the Ratio Ki in experiment [3] is 26; in experiment [5] it was 13.

Take `COc1ccc2c(CCCN3CCC[C@@H](C)C3)cccc2c1`: the figures for the Ki in experiment [2], in experiment [4] and in experiment [6] were 19.3 nM, 60.2 nM and 1.35 nM, respectively. Moreover, the Ratio Ki in experiment [3] is 45; in experiment [5], 14.

Turning to `COc1ccc2c(CCCCN3CCC[C@@H](C)C3)cccc2c1`, the Ki is 14.6 nM in experiment [2], 64 nM in experiment [4] and 0.24 nM in experiment [6]. The Ratio Ki is 266 in experiment [3] and 61 in experiment [5].

For `COc1ccc2c(CCCN3CCCC(C)(C)C3)cccc2c1`, the Ki worked out at 8.71 nM in experiment [2], 238 nM in experiment [4] and 0.35 nM in experiment [6]. Besides, the Ratio Ki was 680 in experiment [3] and 25 in experiment [5].

Consider `COc1ccc2c(CCCCN3CCCCC3)cccc2c1`, for which the Ki was 19.5 nM in experiment [2], 151 nM in experiment [4] and 1.14 nM in experiment [6]. Moreover, the Ratio Ki amounted to 132 in experiment [3] and 17 in experiment [5].

For the compound `COc1ccc2c(CCCN3CCCCC3(C)C)cccc2c1`, the results for the Ki in experiment [2], in experiment [4] and in experiment [6] were 14.9 nM, 94 nM and 1060 nM, respectively. In addition, the values for the Ratio Ki in experiment [3] and in experiment [5] were 0.09 and 0.014, respectively.

With `COc1ccc2c(CCCCN3CCC(C)(C)CC3)cccc2c1`, the Ki came out at 1.82 nM in experiment [2], 17.9 nM in experiment [4] and 2.25 nM in experiment [6]. The Ratio Ki amounted to 8 in experiment [3] and 0.8 in experiment [5].

Regarding `COc1ccc2c(CCCCN3CCCC[C@H]3C)cccc2c1`, the Ki in experiment [2] came to 6.44 nM; in experiment [4], 49.2 nM; in experiment [6] it was 1.43 nM. Moreover, the Ratio Ki stood at 34 in experiment [3] and 4.5 in experiment [5].

For the compound `COc1ccc2c(c1)CCCC2CCCN1CCC(C)(C)CC1` (configuration not stated), the Ki in experiment [2] turned out to be 5.39 nM; in experiment [4], 31.4 nM; in experiment [6] it was 1.18 nM. The Ratio Ki came to 27 in experiment [3] and 3 in experiment [5].

Turning to `COc1ccc2c(CCCN3CCCC[C@H]3C)cccc2c1`, the Ki in experiment [2] is 11.1 nM; in experiment [4] it was 86.2 nM; in experiment [6], 1.83 nM. Moreover, the Ratio Ki in experiment [3] turned out to be 47; in experiment [5], 6.1.

Take `COc1ccc2c(c1)CCCC2CCCCN1CCCCC1` (configuration not stated): the Ki in experiment [2] worked out at 3.57 nM; in experiment [4], 48.7 nM; in experiment [6], 1.01 nM. For the same compound, the values for the Ratio Ki in experiment [3] and in experiment [5] were 48 and 3.5, respectively. In experiment [1], the inhibition stood at 47%.

Regarding `COc1ccc2c(c1)CCCC2CCCN1CCCCC1` (configuration not stated), the Ki in experiment [2] is 17.9 nM; in experiment [4] it was 26.2 nM; in experiment [6] it was 1.2 nM. Moreover, the Ratio Ki was 22 in experiment [3] and 15 in experiment [5].

In the case of `COc1ccc2c(CCCN3CCCC[C@@H]3C)cccc2c1`, the results for the Ki in experiment [2], in experiment [4] and in experiment [6] were 46.5 nM, 104 nM and 7.05 nM, respectively. For the same compound, the Ratio Ki in experiment [3] was 15; in experiment [5], 6.6.

Regarding `COc1ccc2c(c1)CCCC2CCCCN1CCC(C)(C)CC1` (configuration not stated), the Ki in experiment [2] is 4.11 nM; in experiment [4], 17.5 nM; in experiment [6], 0.3 nM. Also, the values for the Ratio Ki in experiment [3] and in experiment [5] were 58 and 14, respectively.

With `COc1ccc2c(CCCCN3CCC[C@H](C)C3)cccc2c1`, the Ki in experiment [2] amounted to 2.81 nM; in experiment [4], 32.7 nM; in experiment [6], 0.66 nM. The results for the Ratio Ki in experiment [3] and in experiment [5] were 50 and 4.3, respectively.

For `COc1ccc2c(c1)CCCC2CCCN1CCC(C)CC1` (configuration not stated), the Ki came to 5.34 nM in experiment [2], 31.4 nM in experiment [4] and 1.78 nM in experiment [6]. The Ratio Ki in experiment [3] is 18; in experiment [5] it was 3.

Consider `CCCN(CCC)CCc1ccc(OC)c(OCCc2ccccc2)c1`, for which the Ki in experiment [2] came out at 14.6 nM; in experiment [4], 212 nM.

On to `COc1ccc2c(c1)CCCC2CCCCN1CCC(C)CC1` (configuration not stated), for which the Ki in experiment [2] came out at 5.55 nM; in experiment [4] it was 36.3 nM; in experiment [6], 0.42 nM. The Ratio Ki in experiment [3] is 86; in experiment [5] it was 13. The compound also displayed an inhibition in experiment [1] of 53%.

For `COc1ccc2c(CCCCN3CCCCC3(C)C)cccc2c1`, the Ki was determined as 11.7 nM in experiment [2], 28.6 nM in experiment [4] and 22.2 nM in experiment [6]. Moreover, the Ratio Ki in experiment [3] was 1.3; in experiment [5], 0.5.

As for `COc1ccc2c(CCCCN3CCC(C)CC3)cccc2c1`, the values for the Ki in experiment [2], in experiment [4] and in experiment [6] were 8.04 nM, 17.9 nM and 0.03 nM, respectively. The Ratio Ki in experiment [3] came out at 597; in experiment [5], 268.

As for `COc1ccc2c(CCCN3CCC(C)(C)CC3)cccc2c1`, the Ki in experiment [2] came to 9.04 nM; in experiment [4] it was 26.3 nM; in experiment [6], 1.47 nM. The Ratio Ki is 18 in experiment [3] and 6.1 in experiment [5].

As to `COc1ccc2c(CCCCN3CCCC[C@@H]3C)cccc2c1`, the Ki in experiment [2] stood at 7.2 nM; in experiment [4] it was 53.8 nM; in experiment [6] it was 0.5 nM. In addition, the Ratio Ki came to 108 in experiment [3] and 14 in experiment [5].

In experiment [2], `CC(C(O)c1ccc(O)cc1)N1CCC(Cc2ccccc2)CC1` (racemic) [IFENPRODIL] yielded a Ki of 4.7 nM.

As to `COc1ccc2c(CCCN3CCCCC3)cccc2c1`, the results for the Ki in experiment [2], in experiment [4] and in experiment [6] were 37.6 nM, 175 nM and 7.8 nM, respectively. The figures for the Ratio Ki in experiment [3] and in experiment [5] were 22 and 4.8, respectively.

Turning to `COc1ccc2c(CCCN3CCC[C@H](C)C3)cccc2c1`, the Ki was 3.41 nM in experiment [2], 59.3 nM in experiment [4] and 3.32 nM in experiment [6]. In addition, the Ratio Ki in experiment [3] came to 18; in experiment [5], 1.

Turning to `COc1ccc2c(c1)CCCC2CCCN1CCCCC1(C)C` (configuration not stated), the values for the Ki in experiment [2], in experiment [4] and in experiment [6] were 16.4 nM, 115 nM and 178 nM, respectively. In addition, the Ratio Ki is 0.6 in experiment [3] and 0.1 in experiment [5].

In turn, `O=C(Cc1ccc(Cl)c(Cl)c1)OCCN1CCCC1` returned an inhibition in experiment [1] of 25%.

Take `COc1ccc2c(CCCCN3CCCC(C)(C)C3)cccc2c1`: the Ki is 1.89 nM in experiment [2], 67.4 nM in experiment [4] and 0.36 nM in experiment [6]. Moreover, the figures for the Ratio Ki in experiment [3] and in experiment [5] were 187 and 5.3, respectively.

`COc1ccc2c(c1)CCCC2CCCN1CCCC(C)(C)C1` (configuration not stated) displayed an inhibition in experiment [1] of 47%.

Take `Cc1ccccc1NC(=N)Nc1ccccc1C`: in experiment [1], the inhibition turned out to be 20%.

A word on the inhibition: it is the percentage by which the read-out fell short of the control. The low end stands for a weak effect, the high end for a strong effect. By Ki is commonly meant the equilibrium dissociation constant of an inhibitor or competing ligand from its target.
